Measured values of several laboratories.
Compare with care: the assays were run in different laboratories.
Medium: plasma

SMILES | system | conditions | Cmax
CO[C@H]1CC[C@H](N2C(=O)CNc3ncc(-c4ccc(C(C)(C)O)nc4)nc32)CC1 | human | oral, 45 mg, multiple doses, patients | 417 ng/mL
COc1cc(C(=O)NC2CCN(C)CC2)c(F)cc1Nc1ncc(C(F)(F)F)c(Oc2cccc3c2C(=O)N(C)C3)n1 | human | oral, 50 mg, single dose, patients | 312 nM
Cc1ccc(C(=O)N(CCCN)[C@@H](c2oc3cc(Cl)ccc3c(=O)c2Cc2ccccc2)C(C)C)cc1 | human | intravenous, 6 mg/m², single dose, patients, infusion | 817 ng/mL
CC(C)(O)c1ccccc1-c1ccc2[nH]c(/C=C/c3ccc(C(F)(F)F)cc3)nc2c1 | male human | oral, 60 mg, single dose, fasted, healthy volunteers | 177 ng/mL
CCc1nc2c(C)cc(N3CCN(CC(=O)N4CC(O)C4)CC3)cn2c1N(C)c1nc(-c2ccc(F)cc2)c(C#N)s1 | human | oral, 300 mg, single dose, fed, healthy volunteers | 3800 ng/mL
CC(C)n1cc(C#N)c2cc(-n3cc(C(=O)O)cn3)ccc21 | human | oral, 100 mg, single dose, fasted, healthy volunteers | 3520 ng/mL
COc1ccc([C@@H]2CN(C(=O)[C@@H](O)CO)C[C@@]2(C)[C@@H](C)O)cc1OC1CN(c2ccc(C)cn2)C1 | human | oral, 40 mg, single dose, healthy volunteers | 799 ng/mL
COCCOc1cnc2ccn([C@H](C)c3nnc4c(F)cc(-c5cnn(C)c5)cn34)c(=O)c2c1 | human | oral, 400 mg, multiple doses, once daily, patients | 5140 ng/mL
Cn1cc(-c2ccc(S(=O)(=O)[C@@H]3C[C@@H](C(=O)NC4(C#N)CC4)N(C(=O)C4(C(F)(F)F)CC4)C3)c(C(F)(F)F)c2)cn1 | human | oral, 3 mg, single dose, fasted, healthy volunteers | 20.8 ng/mL
CCn1c(=O)c(-c2cc(NC(=O)Nc3ccccc3)c(F)cc2Br)cc2cnc(NC)cc21 | human | oral, 100 mg, single dose, patients | 500 ng/mL
C[C@@]1(c2cc(NC(=O)c3ccc(C#N)cn3)ccc2F)C=CSC(N)=N1 | human | oral, 10 mg, single dose | 83.9 ng/mL
